Assay results taken from PubChem BioAssay.
Active and inactive are the calls of the source.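 How the source made its calls, unless noted: active means NADPH fluorescence slope more negative than the mean of all samples by about 3 SD, 99.7% confidence; inactive means the rest.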

Columns and labels:
[1] = inhibitors of TNFa-induced NFkB p65 translocation, primary screen, imaging, HUVEC, MLSMR starter and 10KST1 sets (AID 438;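 active means inhibition above 20% together with a positive visual image hit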;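 further: compound added about 3h40 before a 20 min TNFalpha stimulation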;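 on inhibition: signal is the nuclear over cytoplasmic p65 intensity ratio per well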); details: HUVEC TNFa-induced p65 nuclear translocation; cell count: measured here: nuclei count (cytotoxicity indicator), at 2.08 µM; inhibition: at 2 µM, stronger effect = higher value, 0% TNFa-plus-vehicle, 100% no-TNFa wells
[2] = inhibitors of E-selectin induction by TNFa, primary screen, imaging, HUVEC, immunofluorescence, MLSMR starter and 10KST1 sets (AID 487;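 active means visually confirmed hit in the image check and inhibition above 20%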;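 on inhibition: signal is fraction of cell area covered by stained E-selectin grains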;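 on nuclei count: 100% = median nuclei count of all wells on the same plate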); details: HUVEC TNFalpha-induced E-selectin immunofluorescence imaging, at 2 µM; inhibition: stronger effect = higher value; nuclei count: measured here: cell number, toxicity
[3] = DUSP6 inhibitors restoring Erk phosphorylation by chemical complementation, primary imaging in DUSP6-transfected HeLa (AID 609;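 active means compounds giving at least 50% inhibition in the cell-based MKP-3 phosphatase rescue imaging test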;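 on inhibition: phospho-Erk level distribution per well compared with pooled transfected vehicle control wells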); details: HeLa MKP-3 transfected, phospho-Erk imaging KS statistic, at 10 µM, cells stimulated with TPA for 15 min
[4] = biological target: Dual specificity protein phosphatase 6 (Homo sapiens) (UniProt Q16828); test: as above; details: HeLa MKP-3 transfected, phospho-Erk imaging KS statistic; at 10 µM; stronger effect = higher value; cells stimulated with TPA for 15 min
[5] = biological target: Voltage-gated potassium channel subunit beta-2 (Rattus norvegicus) (UniProt P62483); test: KvBeta enzyme negative modulators, primary screen, biochemical, NADPH fluorescence (AID 622;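 active means fluorescence slope higher than the sample average by over 3 SD, cut at about -0.22 in these data, passing the limit was not always enough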;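 further: slope of raw intensity against log time taken from 70 to 1610 s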); details: recombinant KvBeta, 4-cyanobenzaldehyde reduction, at 10 µM, stronger effect = higher value
[6] = biological target: Voltage-gated potassium channel subunit beta-2 (Rattus norvegicus) (UniProt P62483); test: KvBeta positive modulators, primary screen, biochemical, NADPH fluorescence (AID 623); details: Recombinant KvBeta, NADPH fluorescence decrease slope, 10 min; at 10 µM; stronger effect = lower value;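 further: fluorescence intensity change per second fitted from 20 to 320 s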
[7] = biological target: Muscarinic acetylcholine receptor M4 (Homo sapiens) (UniProt P08173); test: compounds altering M4/GIRK thallium flux, either direction, primary screen, M4 allosteric agonist project, cell-based, HEK293 M4/GIRK, BTC-AM (AID 625;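 active means fluorescence slope after compound addition differing from the mean of all tested samples at 99.7% confidence, mostly higher but some lower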;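 further: thallium influx through GIRK channels coupled to M4 in HEK293 cells with BTC-AM dye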); details: at 10 µM, actives lie on both sides
Summary of the method: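 System: HEK293 cells with M4 receptor and GIRK channels | Incubation: Cells overnight at 37 °C, BTC-AM loading 1 h, reads 2 min total | Technique: Kinetic BTC-AM fluorescence sampled at 1 Hz, 10 s pre-addition baseline | Measure: Post-addition slope, 15–24 s, of baseline-normalized fluorescence | Control set: Carbachol positive, DMSO negative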

[8] = inhibitors of larval lipid processing in zebrafish, primary screen, whole organism, PED6 fluorescence, gall bladder and intestine (AID 686;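 active means a full or partial loss of lipid-probe fluorescence in the fish gall bladder, intestine or both, judged by eye; inactive means no fluorescence loss, or compound toxic to the fish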;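 further: larvae 5 to 7 days old with five fish per well; signal comes from phospholipase A2 cleavage of quenched PED6 carried via bile; overnight exposure to compound and PED6 before scoring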); details: Zebrafish larvae PED6 lipid processing, fluorescence scoring; screened at 20 µM (by protocol)
Summary of the method: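 Test system – live zebrafish larvae aged 5-7 days, whole organism · Buffer or medium – E3 fish medium · Reagent – quenched phospholipase substrate PED6, 100 nM final, ingested by larvae · Doses – 20 µM single dose · Incubation – overnight compound and PED6 incubation · Technique – visual fluorescence microscopy scoring of gall bladder, gut · Read-out basis – visual per-well fluorescence inhibition score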

[9] = inhibitors of Chlamydomonas gravitaxis, primary screen, whole organism, Chlamydomonas reinhardtii, WT vs cilia-less mutant, absorbance, 96-well (AID 463189;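 active means inhibition at or above 50% relative to wild type and mutant plate controls; inactive means inhibition below 50%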;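 further: 0% = wild type cc124 cells in DMSO and 100% = ciliumless bld1 mutant cells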); details: OD600 absorbance, 2 days, at 10 µM, stronger effect = higher value
[10] = measured here: cell density z-score
[11] = measured here: nuclear c-Myc green intensity z-score
[12] = measured here: nuclear pErk red intensity z-score, stronger effect = higher value

Sequence of Muscarinic acetylcholine receptor M4 (Homo sapiens) (P08173 whole entry, looked up): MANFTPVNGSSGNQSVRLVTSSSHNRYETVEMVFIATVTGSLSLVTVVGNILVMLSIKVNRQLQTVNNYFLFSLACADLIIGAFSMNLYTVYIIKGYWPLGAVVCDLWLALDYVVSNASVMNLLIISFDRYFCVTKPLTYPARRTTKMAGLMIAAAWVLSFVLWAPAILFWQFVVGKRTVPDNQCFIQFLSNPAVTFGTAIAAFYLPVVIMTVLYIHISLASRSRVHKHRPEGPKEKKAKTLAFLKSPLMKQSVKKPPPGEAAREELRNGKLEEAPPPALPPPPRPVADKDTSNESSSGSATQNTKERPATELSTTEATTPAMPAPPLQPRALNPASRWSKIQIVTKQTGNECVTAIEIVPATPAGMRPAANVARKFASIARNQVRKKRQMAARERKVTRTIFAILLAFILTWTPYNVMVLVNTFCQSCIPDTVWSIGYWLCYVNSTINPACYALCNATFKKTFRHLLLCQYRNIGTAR
Sequence of Voltage-gated potassium channel subunit beta-2 (Rattus norvegicus) (P62483 whole entry, looked up): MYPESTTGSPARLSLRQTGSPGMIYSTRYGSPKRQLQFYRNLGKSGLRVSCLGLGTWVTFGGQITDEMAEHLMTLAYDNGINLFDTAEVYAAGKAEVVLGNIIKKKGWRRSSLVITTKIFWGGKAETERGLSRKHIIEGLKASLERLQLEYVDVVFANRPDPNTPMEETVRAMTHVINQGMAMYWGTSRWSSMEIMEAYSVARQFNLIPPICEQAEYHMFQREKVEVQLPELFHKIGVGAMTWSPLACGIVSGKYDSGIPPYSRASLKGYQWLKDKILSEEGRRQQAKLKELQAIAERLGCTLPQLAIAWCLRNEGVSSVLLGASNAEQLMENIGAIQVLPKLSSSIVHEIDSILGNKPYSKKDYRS
Sequence of Dual specificity protein phosphatase 6 (Homo sapiens) (Q16828 whole entry, looked up): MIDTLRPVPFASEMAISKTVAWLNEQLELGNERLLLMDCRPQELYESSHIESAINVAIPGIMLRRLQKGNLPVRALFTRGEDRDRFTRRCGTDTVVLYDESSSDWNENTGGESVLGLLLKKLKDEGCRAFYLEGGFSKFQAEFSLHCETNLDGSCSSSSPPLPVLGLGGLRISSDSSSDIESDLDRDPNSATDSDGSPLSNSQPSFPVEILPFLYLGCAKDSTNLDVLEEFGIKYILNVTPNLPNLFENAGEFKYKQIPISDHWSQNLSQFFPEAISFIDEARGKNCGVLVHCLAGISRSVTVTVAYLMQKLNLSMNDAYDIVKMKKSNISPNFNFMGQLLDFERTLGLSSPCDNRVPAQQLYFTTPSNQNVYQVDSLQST

SMILES	cell count [1]	inhibition [1]	inhibition [2]	nuclei count [2]	z-score [3, 10]	z-score [3, 11]	z-score [3, 12]	inhibition [4]	fluorescence slope [5]	NADPH fluorescence slope [6]	fluorescence slope [7]	outcome [8]	inhibition [9]
Cc1c(O)c(CN2CCCC2)cc2c1oc(=O)c1ccccc12	602	3.3% (inactive)	92.9% (active)	77.2%	0.99	0.189	-0.00827	-8.95% (inactive)	-0.44 (inactive)	-2.9e-05 (inactive)	0.00331 (inactive)	inactive	17.4% (inactive)
N#Cc1cc(Oc2cccc3cccnc23)c(-n2nnc3ccccc32)cc1C#N	527	-0.1% (inactive)	-156% (inactive)	145%	2.59	-0.877	-1.07	6.04% (inactive)	-0.438 (inactive)	-2.5e-05 (inactive)	0.0061 (inactive)	inactive	25.9% (inactive)
COc1cccc(N2CCN(C(=O)c3ccc(=O)oc3)CC2C)c1 (stereo not drawn)	548	-13.7% (inactive)	-2.6% (inactive)	114%	0.444	-0.0742	1.46	-2.91% (inactive)	-0.418 (inactive)	6.4e-07 (inactive)	0.00472 (inactive)	inactive	13.7% (inactive)
Nc1nnnn1/N=C/c1cccs1	656	-4.7% (inactive)	-50.1% (inactive)	124%	-0.3	-1.24	-0.836	-8.95% (inactive)	-0.483 (inactive)	-6.6e-05 (inactive)	0.00656 (inactive)	inactive	17.8% (inactive)
C(=N\n1cnnc1)/c1cccc(Oc2ccccc2)c1	569	-5.8% (inactive)	-140% (inactive)	111%	-0.768	1.37	1.58	-6.06% (inactive)	-0.515 (inactive)	-5.4e-05 (inactive)	0.00705 (inactive)	inactive	78.1% (active)
CCOC(=O)C(C)c1nc2ccccc2[nH]c1=O (stereo not drawn)	579	-6.6% (inactive)	-30.5% (inactive)	164%	-0.098	0.564	0.462	1.9e-07% (inactive)	-0.397 (inactive)	-6.3e-05 (inactive)	0.00575 (inactive)	inactive	12.9% (inactive)
